Data from ChEMBL document CHEMBL1146219, “Synthesis and evaluation of novel radioiodinated benzamides for malignant melanoma” (J Med Chem, 2007).

How the values were obtained:
Conditions in all cases: in vivo
Brain [1] = test: Biodistribution in brain of B16F0 tumor bearing C57BL/6J mouse at 0.37-0.74 MBq, iv after 3 hrs; format: ADME, organism-based
In short: (§1)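 Female C57BL/6J mice (15-18 g) were given B16F0 cells subcutaneously in the left flank (0.1 mL of 3 × 10⁶ viable cells/mL in Ca²⁺/Mg²⁺-free PBS) at 6-7 weeks and used after ten days. [¹²³I]benzamide (0.37-0.74 MBq, 100 µL, saline) was injected via the tail vein. Groups of n = 5 were killed by CO₂ and cervical dislocation. Organs were weighed and γ-counted, and the carcass was counted too.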

Brain [2] = test: Biodistribution in brain of B16F0 tumor bearing C57BL/6J mouse at 0.37-0.74 MBq, iv after 1 hr; format: ADME, organism-based; in short: as §1
[3] = Biodistribution in melanoma of B16F0 tumor bearing C57BL/6J mouse at 0.37-0.74 MBq, iv after 6 hrs; format: ADME, organism-based, B16-F0
In short: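 Female C57BL/6J mice (15-18 g) carrying s.c. B16F0 flank tumors (0.1 mL of 3 × 10⁶ viable cells per mL in Ca²⁺/Mg²⁺-free PBS, inoculated at 6-7 weeks, used 10 days later). [¹²³I]tracer 0.37-0.74 MBq in saline, 100 µL, tail-vein i.v. Groups of n = 5 killed at 1-72 h. Organs weighed and γ-counted, carcass activity also counted, values as %ID/g.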

Liver [4] = test: Biodistribution in liver of B16F0 tumor bearing C57BL/6J mouse at 0.37-0.74 MBq, iv after 3 hrs; format: ADME, organism-based; in short: as §1
Liver [5] = test: Biodistribution in liver of B16F0 tumor bearing C57BL/6J mouse at 0.37-0.74 MBq, iv after 1 hr in presence of haloperidol; format: ADME, organism-based
In short: (§2)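 Haloperidol blocking in B16F0-bearing C57BL/6J mice: 1 mg/kg haloperidol was given iv 5 min before the iv [¹²³I]benzamide (0.37-0.74 MBq). Groups of n = 5 were killed at 1 or 24 h. Tissues were weighed and γ-counted as in the biodistribution study and compared with untreated controls by one-way ANOVA, with p < 0.01 taken as significant.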

[6] = Biodistribution in eye of B16F0 tumor bearing C57BL/6J mouse at 0.37-0.74 MBq, iv after 24 hrs in presence of haloperidol; format: ADME, organism-based; in short: as §2
Heart [7] = test: Biodistribution in heart of B16F0 tumor bearing C57BL/6J mouse at 0.37-0.74 MBq, iv after 24 hrs; format: ADME, organism-based; in short: as §1
Brain [8] = test: Biodistribution in brain of B16F0 tumor bearing C57BL/6J mouse at 0.37-0.74 MBq, iv after 48 hrs; format: ADME, organism-based; in short: as §1
Lung [9] = test: Biodistribution in lung of B16F0 tumor bearing C57BL/6J mouse at 0.37-0.74 MBq, iv after 48 hrs; format: ADME, organism-based; in short: as §1
Blood [10] = test: Biodistribution in blood of B16F0 tumor bearing C57BL/6J mouse at 0.37-0.74 MBq, iv after 24 hrs; format: ADME, organism-based; in short: as §1
Lung [11] = test: Biodistribution in lung of B16F0 tumor bearing C57BL/6J mouse at 0.37-0.74 MBq, iv after 1 hr; format: ADME, organism-based; in short: as §1
Liver [12] = test: Biodistribution in liver of B16F0 tumor bearing C57BL/6J mouse at 0.37-0.74 MBq, iv after 72 hrs; format: ADME, organism-based; in short: as §1
Heart [13] = test: Biodistribution in heart of B16F0 tumor bearing C57BL/6J mouse at 0.37-0.74 MBq, iv after 1 hr; format: ADME, organism-based; in short: as §1
Lung [14] = test: Biodistribution in lung of B16F0 tumor bearing C57BL/6J mouse at 0.37-0.74 MBq, iv after 24 hrs; format: ADME, organism-based; in short: as §1
Kidney [15] = test: Biodistribution in kidney of B16F0 tumor bearing C57BL/6J mouse at 0.37-0.74 MBq, iv after 48 hrs; format: ADME, organism-based; in short: as §1
[16] = Biodistribution in tumor of B16F0 tumor bearing C57BL/6J mouse at 0.37-0.74 MBq, iv after 1 hr in presence of haloperidol; format: ADME, organism-based, B16-F0
In short: (§3)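 B16F0 tumor-bearing C57BL/6J mice, groups of n = 5, given haloperidol 1 mg/kg i.v. 5 min before the i.v. [¹²³I]tracer (0.37-0.74 MBq). Killed at 1 or 24 h. Tissues γ-counted as for biodistribution and compared with untreated controls by one-way ANOVA, significance p < 0.01.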

Lung [17] = test: Biodistribution in lung of B16F0 tumor bearing C57BL/6J mouse at 0.37-0.74 MBq, iv after 1 hr in presence of haloperidol; format: ADME, organism-based; in short: as §2
[18] = Biodistribution in melanoma of B16F0 tumor bearing C57BL/6J mouse at 0.37-0.74 MBq, iv after 48 hrs; format: ADME, organism-based, B16-F0; in short: as §1
Kidney [19] = test: Biodistribution in kidney of B16F0 tumor bearing C57BL/6J mouse at 0.37-0.74 MBq, iv after 1 hr; format: ADME, organism-based; in short: as §1
Kidney [20] = test: Biodistribution in kidney of B16F0 tumor bearing C57BL/6J mouse at 0.37-0.74 MBq, iv after 1 hr in presence of haloperidol; format: ADME, organism-based; in short: as §2
Blood [21] = test: Biodistribution in blood of B16F0 tumor bearing C57BL/6J mouse at 0.37-0.74 MBq, iv after 24 hrs in presence of haloperidol; format: ADME, organism-based
[22] = Biodistribution in melanoma of B16F0 tumor bearing C57BL/6J mouse at 0.37-0.74 MBq, iv after 3 hrs; format: ADME, organism-based, B16-F0; in short: as §1
Lung [23] = test: Biodistribution in lung of B16F0 tumor bearing C57BL/6J mouse at 0.37-0.74 MBq, iv after 6 hrs; format: ADME, organism-based; in short: as §1
Heart [24] = test: Biodistribution in heart of B16F0 tumor bearing C57BL/6J mouse at 0.37-0.74 MBq, iv after 72 hrs; format: ADME, organism-based; in short: as §1
[25] = Biodistribution in eye of B16F0 tumor bearing C57BL/6J mouse at 0.37-0.74 MBq, iv after 1 hr in presence of haloperidol; format: ADME, organism-based; in short: as §2
Kidney [26] = test: Biodistribution in kidney of B16F0 tumor bearing C57BL/6J mouse at 0.37-0.74 MBq, iv after 3 hrs; format: ADME, organism-based; in short: as §1
Brain [27] = test: Biodistribution in brain of B16F0 tumor bearing C57BL/6J mouse at 0.37-0.74 MBq, iv after 24 hrs in presence of haloperidol; format: ADME, organism-based
Blood [28] = test: Biodistribution in blood of B16F0 tumor bearing C57BL/6J mouse at 0.37-0.74 MBq, iv after 1 hr in presence of haloperidol; format: ADME, organism-based
Brain [29] = test: Biodistribution in brain of B16F0 tumor bearing C57BL/6J mouse at 0.37-0.74 MBq, iv after 6 hrs; format: ADME, organism-based; in short: as §1
Heart [30] = test: Biodistribution in heart of B16F0 tumor bearing C57BL/6J mouse at 0.37-0.74 MBq, iv after 6 hrs; format: ADME, organism-based; in short: as §1
[31] = Biodistribution in tumor of B16F0 tumor bearing C57BL/6J mouse at 0.37-0.74 MBq, iv after 24 hrs in presence of haloperidol; format: ADME, organism-based, B16-F0; in short: as §3
Kidney [32] = test: Biodistribution in kidney of B16F0 tumor bearing C57BL/6J mouse at 0.37-0.74 MBq, iv after 24 hrs; format: ADME, organism-based; in short: as §1
Blood [33] = test: Biodistribution in blood of B16F0 tumor bearing C57BL/6J mouse at 0.37-0.74 MBq, iv after 3 hrs; format: ADME, organism-based; in short: as §1

`CCCCN(C)CCCCNC(=O)c1cc([123I])c(NC(C)=O)cc1OC` showed a Drug uptake (Brain [1]) of 0.04 % ID/g, a Drug uptake (Brain [2]) of 0.07 % ID/g and a Drug uptake [3] of 8.4 % ID/g. For the same molecule, the Drug uptake (Liver [4]) was 5 % ID/g, the Drug uptake (Liver [5]) was 15.6 % ID/g and the Drug uptake [6] was 18.7 % ID/g. The Drug uptake (Heart [7]) was 0.12 % ID/g, the Drug uptake (Brain [8]) was 0.01 % ID/g and the Drug uptake (Lung [9]) was 0.08 % ID/g. The Drug uptake (Blood [10]) was 0.11 % ID/g, the Drug uptake (Lung [11]) was 1.9 % ID/g and the Drug uptake (Liver [12]) was 0.25 % ID/g. The Drug uptake (Heart [13]) was 0.98 % ID/g, the Drug uptake (Lung [14]) was 0.1 % ID/g and the Drug uptake (Kidney [15]) was 0.07 % ID/g. The Drug uptake [16] was 6.1 % ID/g, the Drug uptake (Lung [17]) was 1.54 % ID/g and the Drug uptake [18] was 4.6 % ID/g. For the same molecule, the Drug uptake (Kidney [19]) was 21.6 % ID/g, the Drug uptake (Kidney [20]) was 17.3 % ID/g and the Drug uptake (Blood [21]) was 0.02 % ID/g. For the same molecule, the Drug uptake [22] was 9.7 % ID/g, the Drug uptake (Lung [23]) was 0.56 % ID/g and the Drug uptake (Heart [24]) was 0.06 % ID/g. It also gave a Drug uptake [25] of 16.9 % ID/g, a Drug uptake (Kidney [26]) of 3.9 % ID/g and a Drug uptake (Brain [27]) of 0.002 % ID/g. The Drug uptake (Blood [28]) was 1.15 % ID/g, the Drug uptake (Brain [29]) was 0.03 % ID/g and the Drug uptake (Heart [30]) was 0.75 % ID/g. The Drug uptake [31] was 4.5 % ID/g, the Drug uptake (Kidney [32]) was 0.12 % ID/g and the Drug uptake (Blood [33]) was 0.95 % ID/g.
